From the RNAGym collection of RNA variant scans (doi:10.1126/science.aae0568)
Fewer inactive variants are shown than the library holds.

B1: tRNA (parent)
chain: GUUCCGUUGGCGUAAUGGUAACGCGUCUCCCUCCUAAGGAGAAGACUGCGGGUUCGAGUCCCGUACGGAACG

Variants of: B1
Experiment: yeast fitness relative to wild type (ratio to wild type); higher = fitter; tRNA-Arg(CCU), competitive growth, 37 C, YPD
Outline: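 Variants of the tRNA-Arg(CCU) gene, chemically synthesised with a 3% per-site mutation rate at 69 sites, were placed at the native genomic locus in Saccharomyces cerevisiae. The pooled strains were competed in YPD at 37°C for 24 hours in six parallel replicates. Gene amplicons from the start population and from each end population were read by 100-nucleotide paired-end sequencing. Darwinian fitness relative to wild type came from changes in genotype frequencies; genotypes needed ≥ 100 starting reads, and estimates < 0.5 were set to 0.5.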

Row | Variant | yeast fitness
1 | G18A A21U A37U A42U C46A G58C U64A | ≤ 0.5
2 | C22G U32A | 0.71
3 | C29U C30G U59A | 0.617
4 | A14C U32G G58A A65C | 0.645
5 | A15U C24U G25C A37U A40C U53C G58C | ≤ 0.5
6 | G23C U53A A65U | ≤ 0.5
7 | G6A C11A U19A | 0.53
8 | C24U U54G | 0.577
9 | A21G A37G | 0.692
10 | C5A U16G A69C | 0.69
11 | C5G C11A A20C C29U | ≤ 0.5
12 | U8A G38C G48A | ≤ 0.5
13 | A14C A69C | 0.654
14 | C4A C22U C33G A45C U47C U53G A69C | ≤ 0.5
15 | C29A C31G | 0.677
16 | G25C C29G C33U G39U A57U | ≤ 0.5
17 | C24G C31U C61A | ≤ 0.5
18 | C11A G17C U47A G68C | ≤ 0.5
19 | C4U C5G C11U C29U U32A C33U G67U A70G | ≤ 0.5
20 | A15U C29A C55A | ≤ 0.5
21 | G18C G23A G25C A37G A43C U54C C55G G68A | ≤ 0.5
22 | A21G C66U | 0.858
23 | A21U A69C A70G | 0.594
24 | C4U A36C U59A | ≤ 0.5

Row | Variant | yeast fitness
25 | A14G A36U A37G C46A G48A | ≤ 0.5
26 | C29U A36C G56A | ≤ 0.5
27 | U7G C29G C46U G50U | ≤ 0.5
28 | C5U C31G C33U | 0.522
29 | U2C G39C | 0.774
30 | C29U C31A A43G G67C | ≤ 0.5
31 | U35A U47C C61G | ≤ 0.5
32 | G51A C60A | 0.599
33 | C4U A21G C46A G68U | 0.574
34 | G9C C62A | 0.576
35 | U8G C34G C55G C62A G68A | ≤ 0.5
36 | U2G C4U C61A A65U A69C | ≤ 0.5
37 | U59C G68A | 0.817
38 | U32G C46G | 0.757
39 | G63A A65U | 0.945
40 | C31A G44C C60G | ≤ 0.5
41 | G9C A15G C30U C46A U54A A57G | ≤ 0.5
42 | C4U A20G C61A | 0.512
43 | G56A G67U | 0.99
44 | U13G G41C G51A | 0.564
45 | C5G G9A C30G | ≤ 0.5
46 | U32C G58C | 0.884
47 | C5U C24U C33U G44C G68A | ≤ 0.5
48 | U2C C29G G39C C55A | ≤ 0.5

Row | Variant | yeast fitness
49 | A21C A36U | 0.54
50 | A40U C60A | 0.604
51 | A15C C55A | 0.562
52 | G10A C33U | 0.592
53 | G17C C62G | 0.57
54 | G17A U19C C66U | 0.665
55 | C29G A40U C66G | 0.551
56 | A20U C62U A65C | 0.682
57 | C31G A36C C49G | ≤ 0.5
58 | C11U A37G | 0.896
59 | A21G G50A C55U U64C | ≤ 0.5
60 | C4A G41A A42C G50C A70G | ≤ 0.5
61 | U3G C24A C34A C46G | 0.581
62 | C4U A36U A40C | 0.64
63 | U3A C31A C55U | ≤ 0.5
64 | U3C A42U G63A | ≤ 0.5
65 | C4A U28G | 0.681
66 | U2A C5A G56C | 0.56
67 | C11U A20C C49G G67A | ≤ 0.5
68 | C31U U32G C33G G58C | ≤ 0.5
69 | U7A A14U A36U G50C U54A G56A C61A | ≤ 0.5
70 | G39C G56C | 0.553
71 | C4G G56A C66G | ≤ 0.5
72 | G10C G51C A65U | ≤ 0.5

Row | Variant | yeast fitness
73 | U3A A15U A21C G39C A43G U54C | ≤ 0.5
74 | U13C C33U A45G G50A C66A A70U | ≤ 0.5
75 | G9A C11U C31U | 0.704
76 | C5A C11A A42U U53A | 0.616
77 | C46U U54C | 0.717
78 | G10A A21C C24A C66A | ≤ 0.5
79 | C34G C55G | 0.567
80 | U35A A42C C46U | 0.521
81 | U19C U28C C49A | 0.584
82 | U16C C27G G48C A65C | ≤ 0.5
83 | U19A C61U | 0.983
84 | C22G A45U G48C C49G | ≤ 0.5
85 | G25A U28G C33G A45C | ≤ 0.5
86 | A14G A45G G50A | ≤ 0.5
87 | A20U A21U C34G G63C | ≤ 0.5
88 | U2C C27G U28A A43U A69U | 0.541
89 | U8G A21U G68C | ≤ 0.5
90 | C5A A36U | 0.678
91 | U8A C11A C24U G67C | ≤ 0.5
92 | A20U G25C A65U A69C | 0.587
93 | C66G G67U | 0.63
94 | A40C G58A | 0.962
95 | A20C A57C C60A | ≤ 0.5
96 | C22U A42U G51C C62U | ≤ 0.5

Row | Variant | yeast fitness
97 | G48C U64G | 0.714
98 | U28A C31U | 0.7
99 | U2G G9C A20G A42C C46G C49U A69C | 0.576
100 | A20C U32A C34G A57C C66U | ≤ 0.5
101 | U26A C29G A43G A45U A65U | ≤ 0.5
102 | C5U U26A | 0.915
103 | U2C U16G C30G G63C | ≤ 0.5
104 | C29U A40U G41C | ≤ 0.5
105 | A43U G51A | 1
106 | C5U C29A A37U G38A | ≤ 0.5
107 | G52C A57U C60U C62U | ≤ 0.5
108 | C5G A15G C24G U32A C34G U64C G68A A69U A70U | ≤ 0.5
109 | G41A C60A C61U A69U | ≤ 0.5
110 | A14U C34G C49G C66U | ≤ 0.5
111 | A37C G52C C66G | ≤ 0.5
112 | A20U C24A G51C | ≤ 0.5
113 | G50C A69U | 0.833
114 | A40U A43C G67U | 0.724
115 | C27G C33G C60U C61G | 0.503
116 | G23U G63C | 0.623
117 | U26C U59A | 0.882
118 | C24A A42G G63A U64A | ≤ 0.5
119 | U16A G18A C31U A65G | 0.548
120 | C22A U53C | 0.764

Row | Variant | yeast fitness
121 | A36G C49U C61A | ≤ 0.5
122 | C24U C30G A45C C61G | 0.568
123 | C4G A21G A45U C49U | ≤ 0.5
124 | G9C A43G | 0.706
125 | G56C A57U G58A | ≤ 0.5
126 | C5U A14C A42U | ≤ 0.5
127 | G6C C33U G52A | ≤ 0.5
128 | C46G U54C A69C | 0.601
129 | U8C A37G | 0.657
130 | C4U C30A C61A A70U | 0.536
131 | C5U C30G C61A | ≤ 0.5
132 | C5G A15U U35A | 0.696
133 | U13A A40U A43C | 0.693
134 | C5G A14C C34G | ≤ 0.5
135 | C4A U26A A36C C49G | 0.583
136 | C46U G48C | 0.951
137 | G12A U19C A21U | 0.905
138 | A65C G68C | 0.778
139 | G6A C11A C49G | ≤ 0.5
140 | U8C U47C U59A A70G | ≤ 0.5
141 | A37U G58A | 0.767
142 | C22G U54A U59A C61U | ≤ 0.5
143 | C4A A40U | 0.94
144 | U7C G17A C55A | ≤ 0.5

Row | Variant | yeast fitness
145 | A15U C31U C49U G52A A57U G58C | ≤ 0.5
146 | A36C C46U U53A | 0.639
147 | G9C G44C | 0.65
148 | A20C G68A A70C | 0.522
149 | U3A G10C G39C G48A | ≤ 0.5
150 | C34G C60G C62U | 0.65
151 | U13C A15U U16A U19A C34U A57C | ≤ 0.5
152 | C29A G44C | 0.778
153 | U28A C33G A36U A40G A70G | ≤ 0.5
154 | A15U G44A G58A G68C | ≤ 0.5
155 | C5U G58C U59C A70G | ≤ 0.5
156 | U8C C49G C62A | ≤ 0.5
157 | C5G U28A C34G C46A | ≤ 0.5
158 | A14U C22G A57C G63C C66U | 0.578
159 | C5G C11G A15C A65C | ≤ 0.5
160 | U3C A45C C49U | 0.712
161 | C4U A15C C30G G56A A69C A70G | ≤ 0.5
162 | C4G C30A A45U C55U | ≤ 0.5
163 | C11G A57U C66U | ≤ 0.5
164 | U2G A36U A45U U53A | ≤ 0.5
165 | A40C G52C G67A | 0.55
166 | A15U C22G G52A A65U | ≤ 0.5
167 | U2G G17A C24U A36U A37U A70U | ≤ 0.5
